Bioassay records deposited in PubChem BioAssay by several laboratories.
Hits are enriched below; roughly 9.8% of the tested compounds scored in any of these assays.
PMI activator – phosphomannose isomerase (human) activation; purified human PMI, coupled resazurin fluorescence, 20 min; hits give high values; 1 = vehicle control, 0 substrate-free wells; activation factor at 20 µM; 190,000 compounds, 0.005% hits; AID 1214;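 active means activation factor of 2 or more at 20 µM, relative to plate controls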
Target sequence (P34949 whole entry, looked up): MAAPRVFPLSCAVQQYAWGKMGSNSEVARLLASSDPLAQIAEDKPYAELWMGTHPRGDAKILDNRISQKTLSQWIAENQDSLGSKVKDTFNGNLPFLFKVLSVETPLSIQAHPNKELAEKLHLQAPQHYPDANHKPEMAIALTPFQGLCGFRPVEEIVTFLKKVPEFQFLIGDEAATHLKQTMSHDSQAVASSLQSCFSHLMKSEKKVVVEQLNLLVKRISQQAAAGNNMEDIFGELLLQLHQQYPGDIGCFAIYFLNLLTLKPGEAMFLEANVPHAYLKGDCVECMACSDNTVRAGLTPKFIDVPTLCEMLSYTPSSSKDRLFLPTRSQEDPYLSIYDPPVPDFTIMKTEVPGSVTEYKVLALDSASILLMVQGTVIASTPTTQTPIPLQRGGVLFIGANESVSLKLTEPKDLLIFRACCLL
m-calpain inh – blocks pig calpain II enzyme activity. purified calpain II, fluorogenic peptide substrate, 30 min. inhibition, % at 16 µM. 220,000 compounds, 0.37% hits. AID 1236;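 active means inhibition above about 50%, limit read from the data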
PMI act hi M6P – activators of human phosphomannose isomerase at near-saturating mannose 6-phosphate; activation factor at 20 µM; P34949; coupled PMI enzyme assay, resazurin fluorescence, 20 min; hits give high values; 1 = untreated enzyme, 0 = substrate-free blank; AID 1216; 190,000 compounds, 0.34% hits;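 active means activation factor of 2 or more at 20 µM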
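Test system: human phosphomannose isomerase with PGI, G6PDH, diaphorase coupling enzymes / Doses: 20 µM compound, 1% DMSO / Times: enzyme reaction with compound 20 min at room temperature / Measured by: Diaphorase-driven resazurin-to-resorufin fluorescence, excitation 544, emission 590 nm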
Rad51 HR inh – Rad51 (human) homologous recombination inhibition | Q06609 | hRad51 DNA strand exchange, fluorescence dequenching | inhibition, % at 10 µM | 200,000 compounds, 0.085% hits | AID 1385;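 active means inhibition above 40% at the single screening dose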
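Read-out basis: percent inhibition relative to plate controls and blanks / Assay system: human Rad51 nucleoprotein filaments preassembled on unlabelled ssDNA / Timing: filaments 15 min 37 °C, then compound 30 min / Control set: per-plate controls and blanks / Technique: fluorescence dequenching at 485/520 nm / Compound: 10 µM final, single point / Also added: Fluorescein- and BHQ1-tagged 47-mer duplex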
WT yeast gro inh – growth inhibition of WT yeast, mitochondrial fusion screen | mitochondrial fusion phenotypic screen, WT strain | inhibition, % at 10 µM | 190,000 compounds, 2.1% hits; in the data active means inhibition above about 58%; tested in S. cerevisiae
L major viab – reduces viability of Leishmania major promastigotes; AID 1063; resazurin fluorescence viability; 200,000 compounds, 9% hits; inhibition, % at 10 µM; in the data active means inhibition above about 50%;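 further: promastigotes grown with compound for 44 hours at 28 °C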
Each line names hits and unclear results; the compound was inactive in the other large screens.

CCc1ccc(NC(=O)C(C)OC(=O)c2ccc(NS(=O)(=O)c3ccc(C)c([N+](=O)[O-])c3)cc2)cc1 (stereo not drawn)	L major viab 64
CCCCC(CCC(=O)Nc1cc([N+](=O)[O-])ccc1O)C(=O)O (stereo not drawn)	none (no result: Rad51 HR inh)
OCC1CCCN(c2nc(CN3CCCCC3)nc3scc(-c4ccccc4)c23)C1 (stereo not drawn)	none
CCC1CCCCN1C/C=C/c1ccccc1[N+](=O)[O-] (stereo not drawn)	L major viab 90
CC(C)n1c(SCC(=O)N2c3ccccc3CCc3ccccc32)nc2c1c(=O)n(C)c(=O)n2C	none (no result: PMI activator, m-calpain inh, PMI act hi M6P, Rad51 HR inh, WT yeast gro inh)
O=C(Nc1ccc(CN2CCOCC2)cc1)c1ccc(-c2cccc(Cl)c2)o1	L major viab 99
O=C(O)c1ccc(NC(=S)Nc2ccccc2)cc1	L major viab 91
COCc1ccc(CN2CCCC(CO)(Cc3ccccc3)C2)o1 (stereo not drawn)	none
Clc1nc(Cl)nc(N(c2ccccc2)c2ccccc2)n1	none
O=C(NCCc1c[nH]c2ccccc12)/C(=C\c1cccnc1)NC(=O)c1ccccc1F	none (no result: PMI activator, PMI act hi M6P, WT yeast gro inh, L major viab)
Cc1cc(C)c(O)c(-c2cc(C(=O)Nc3cccnc3)[nH]n2)c1	none (no result: PMI activator, PMI act hi M6P, WT yeast gro inh, L major viab)
CCCn1c(=N)n(CC(O)COc2cccc(C)c2)c2ccccc21 (stereo not drawn)	L major viab 95.6
CC1CCCN(c2ccc(C(=O)Nc3ccc4c(c3)OCO4)cc2[N+](=O)[O-])C1 (stereo not drawn)	L major viab 97
O=c1oc2ccccc2c2c1C(c1ccc(Cl)cc1)Nc1ccc3ccccc3c1-2 (stereo not drawn)	L major viab 87
Cc1nnc(SC(=O)N2c3ccccc3Sc3ccccc32)s1	L major viab 63
Clc1ccc(C(c2nnnn2C2CCCCC2)N(Cc2cccnc2)Cc2ccco2)cc1 (stereo not drawn)	WT yeast gro inh 70.2, L major viab 99.9
COC(=O)c1ccc2nc(Nc3nc4c(F)cc(F)cc4s3)sc2c1	L major viab 52
c1ccc2c(c1)NCCS2	none
Cc1cc(C)n(-c2nnc3c4ccccc4n(C)c3n2)n1	none (no result: PMI activator, PMI act hi M6P, Rad51 HR inh, WT yeast gro inh, L major viab)
CCOc1cccc2cc(C(=O)NCCC3=CCCCC3)c(=O)oc12	none
COc1cccc(/C=N/Nc2cc(Cl)nc(C)n2)c1O	none
CSc1nc(N2CCN(CCO)CC2)c2sc3nc(-c4ccco4)c4c(c3c2n1)CCC4	WT yeast gro inh 93 (no result: m-calpain inh, Rad51 HR inh, L major viab)
CC(C)C(=O)Nc1cc(C(F)(F)F)ccc1N1CCOCC1	none
CCN1CCN(c2ccc(N=Cc3ccccc3O)cc2)CC1	none
CC(=O)c1sc(NC(=O)c2cc(-c3ccccc3)nn2-c2ccccc2)nc1C	none
O=C(c1cccc(Cl)c1)N1CCCC(c2ccc(Cl)cc2)=N1	WT yeast gro inh 78
O=S1(=O)CCN(Cc2ccc(Cl)c(C(F)(F)F)c2)CC1	none
COc1cc(OC)nc(-n2ncc(Br)c(Br)c2=O)n1	L major viab 100
O=[N+]([O-])c1nn(-c2ccc(Cl)cc2)n(O)c1=NCc1ccncc1	L major viab 75
Cn1c(CN2CCCC2)nc2cc(NC(=O)c3ccc(Cl)cc3)ccc21	none (no result: Rad51 HR inh)
COc1ccc(N(C(=O)Cn2nnc(-c3ccccc3F)n2)C(C(=O)NCC2CCCO2)c2ccc(Cl)cc2)cc1 (stereo not drawn)	m-calpain inh 67.3
O=C(NC1=NCCS1)c1ccc(Cl)c(S(=O)(=O)N2CCOCC2)c1	none
Oc1ccc(N=Nc2ccc3c(c2)OCCO3)c2cccnc12	L major viab 100
Cc1ccc(NCCC(=O)c2cccc([N+](=O)[O-])c2)c(C)c1	L major viab 97
CN(C)C(=O)COC(=O)c1ccc(S(=O)(=O)NCc2ccco2)cc1	none (no result: PMI activator, PMI act hi M6P, WT yeast gro inh, L major viab)
COC(=O)c1c(NC(NC(=O)CC(C)C)C(Cl)(Cl)Cl)sc2c1CCC2 (stereo not drawn)	none
CC(C)c1ccccc1NC(=O)COC(=O)c1c2c(nc3ccccc13)CCN(Cc1ccccc1)C2	PMI act hi M6P 2.1
Cc1ccc(C(=O)Nc2cccc([N+](=O)[O-])c2)cc1S(=O)(=O)Nc1cccc(C(=O)O)c1	none (no result: Rad51 HR inh)
CCn1c(SCC(=O)N2CCN(c3ccccc3)CC2)nnc1-c1ccncc1	PMI act hi M6P 2.6
CCOc1ccc(C(=O)CC(=O)C(=O)NCCc2ccc(OC)c(OC)c2)cc1	L major viab 60
CCOC(=O)c1cnc2ccc(OC)cc2c1NCCc1ccc(OC)c(OC)c1	L major viab 64
O=C(CSc1nc2ccccc2s1)N1N=C(c2cccs2)CC1c1ccc(F)cc1 (stereo not drawn)	none (no result: Rad51 HR inh)
CCCCCNCc1ccc(Br)cc1	L major viab 87
COc1ccc(OC)c(NC(=O)NCCc2cccc(Cl)c2)c1	none
CCOc1ccc(OCC(=O)c2c(O)c3ccccc3oc2=O)cc1	none
COc1ccc(S(=O)(=O)NCCc2nnc3ccc(SCc4cccnc4)nn23)cc1	none (no result: Rad51 HR inh)
Cc1ccc(Cl)cc1N1CCN(C(=O)Cc2cn(C)c3ccccc23)CC1	m-calpain inh 55
Cc1ccccc1OCC(=O)NCCN(C)C	none (no result: Rad51 HR inh)
CC1=NN(c2ccccc2)C(=O)/C1=C/C=C/c1ccccc1	L major viab 100.3 (no result: Rad51 HR inh)
CCC(=O)c1ccc(OCC(=O)NCC2(N3CCCCC3)CCCCC2)cc1	none
OCC1(Cc2ccccc2)CCCN(Cc2ccc(-c3ccco3)cc2)C1 (stereo not drawn)	L major viab 80
O=C(NC(=S)Nc1ccccc1N1CCN(C(=O)c2ccccc2)CC1)c1cccs1	none (no result: PMI activator, PMI act hi M6P, WT yeast gro inh, L major viab)
COc1ccc(CN2CCN(S(=O)(=O)c3ccc(NC(C)=O)cc3)CC2)c(OC)c1OC	none
CC(=O)Nc1c(C(=O)N2CCN(c3ccccn3)CC2)cnn1-c1ccc(C)cc1	none
CN1CCC(Oc2ccccc2Sc2ccc(C(F)(F)F)cc2)CC1	L major viab 99.2 (no result: Rad51 HR inh)
O=C(C1CCN(Cc2ccc(F)cc2)CC1)N1CCN(C/C=C/c2ccccc2)CC1	L major viab 73 (no result: Rad51 HR inh)
C[n+]1c2n(c3ccccc31)N=C(c1ccc(Cl)cc1)CS2	L major viab 86
CC12CNCC(C)(CN(C(c3ccccc3)c3ccccc3)C1)C2	L major viab 100
Cc1ccc(S(=O)(=O)N2CCCC(C(=O)NCCC(C)C)C2)cc1 (stereo not drawn)	none
Cc1cccc(N2CCN(C(=O)COc3ccc4c(c3)CCC4)CC2)c1C	WT yeast gro inh 73
O=C1c2ccccc2NC(c2c(Cl)cccc2Cl)N1Cc1ccccc1 (stereo not drawn)	L major viab 56
O=C(COc1nncc2ccccc12)NCC(F)(F)F	none
CC1CC2(CCCC2)N(C(=O)c2ccccc2)Cc2ccccc21 (stereo not drawn)	WT yeast gro inh 72
Cc1ccc(Nc2ncnc3c2nnn3Cc2ccccc2)cc1	none (no result: PMI activator, PMI act hi M6P, WT yeast gro inh, L major viab)
O=C(Nc1ccc(Oc2ccc(C(F)(F)F)cn2)c(Cl)c1)C1CC1	none
